Only a selection was taken, and hits are over-represented in it overall.
L major viab = Leishmania major promastigote growth inhibition. Leishmania major promastigotes, resazurin fluorescence viability. inhibition, % at 10 µM. actives 9% (n = 200,000). AID 1063; in the data active means inhibition above about 50%;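 further: promastigotes grown with compound for 44 hours at 28 °C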
S1P4 antagonist = antagonists of human S1P4 receptor | S1P4-expressing cells, antagonist mode, reporter read-out | inhibition, % at 4.98 µM | actives 0.26% (n = 220,000) | AID 1510; in the data active means inhibition above about 29%;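 further: 0% = wells stimulated with agonist and 100% = vehicle wells without agonist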
S1P4 ag = human S1P4 receptor agonism. S1P4-expressing cell line, agonist reporter assay. activation, % at 4.98 µM. actives 0.35% (n = 220,000). AID 1509; in the data active means activation above about 11%;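 further: 0% = DMSO vehicle and 100% = reference agonist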
MDM2 E3 inh = inhibitors of human Mdm2 E3 ubiquitin ligase. AID 1230. signal enhancement, % at 5 µM. actives 0.11% (n = 210,000). cell-based MDM2 ubiquitination luciferase reporter, 2 h; 0 = plate control, 100 = twice control, blank-subtracted;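 active means signal enhancement of 30% or more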;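 further: luminescence tracks abundance of the self-degrading MDM2-luciferase fusion protein; higher signal means inhibition of MDM2 E3 ligase activity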
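Test system: mammalian cells stably expressing self-ubiquitinating, self-degrading MDM2 E3–luciferase fusion; Amount: 2000 cells in each well; Medium: DMEM; Schedule: 4 h settle plus 2 h compound, 37 °C; Technique: SteadyLite luciferase luminescence after 15 min room-temperature reagent incubation; Benchmarks: plate control and blank wells.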
S1P3 antagonist = antagonists of human S1P3 receptor; AID 485; Q99500; inhibition, % at 4.98 µM; actives 0.27% (n = 170,000); CHO S1P3 NFAT-BLA reporter, FRET fluorescence, antagonist mode;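 active means inhibition above the plate cutoff, the mean inhibition of test wells on that plate plus 3 SD, cut at about 28% in these data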;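 further: cells challenged with S1P at its EC80 of 0.8 µM; blue over green emission ratio from cleaved BLA substrate after 4 h stimulation; 0% = S1P-stimulated wells and 100% = unstimulated DMSO-only wells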
Starred values were filed as active, the others as inactive; / = no result given.

SMILES	L major viab	S1P4 antagonist	S1P4 ag	MDM2 E3 inh	S1P3 antagonist
O=C(Nc1ccn(-c2ccccc2)n1)c1ccc(S(=O)(=O)N2CCCCCC2)cc1	66*	-3	1	-6	36
CCOC(=O)c1ccc(NC(=S)NCCc2ccc(OC)c(OC)c2)cc1	/	0	1	-4	6
COc1ccc2nccc(C(N)=O)c2c1	/	8	1	-13	-5
O=C(CNCc1ccc(F)cc1)Nc1ccccc1[N+](=O)[O-]	-5	6	1	-13	-12
O=C1CN(C(=O)COC(=O)c2cccc(OCc3ccccc3)c2)c2ccccc2N1	-7	-4	-1	-5	-27
